In ChEMBL document CHEMBL1155847, “Novel indoline-based acyl-CoA:cholesterol acyltransferase inhibitor with antiperoxidative activity: improvement of physicochemical properties and biological activities by introduction of carboxylic acid” (J Med Chem, 2008):
Values belong to the compound of their own block, whether it stands above or below them. Calls of active or inactive are those of the source. The calls are words filed in the database; no cut-off is given here.

Legend:
[1] = Distribution coefficient, log D at pH 7.0; type: physicochemical; conditions: octanol/water
Method in brief: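 5 mg of compound in 5 mL octanol shaken 30 min at room temperature with 5 mL 1/15 M potassium phosphate buffer pH 7.0, then centrifuged. Both phases quantified by HPLC. log D taken as log of the octanol/buffer concentration ratio.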

[2] = Solubility in water at pH 7.0; type: physicochemical
Method in brief: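 6 mg of compound shaken 30 min at room temperature in 3 mL 1/15 M potassium phosphate buffer pH 7.0, centrifuged and filtered (0.45 µm). Filtrate concentration by HPLC.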

[3] = target: Phosphatidylcholine-sterol acyltransferase (Rattus norvegicus) (UniProt P18424); experiment: Inhibition of rat LCAT up to 10 uM
[4] = Cmax in Sprague-Dawley rat at 10 mg/kg, po; type: ADME, organism-based; design: dose 10 mg/kg, route oral; conditions: in vivo
Method in brief: (§1)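 Male SD rats, 6-7 weeks, fasted overnight, n = 3; single oral 10 mg/kg dose suspended in 5% arabic gum. Jugular-vein heparinized blood at 0.5, 1, 3, 5, 8, 24 h; plasma free-form compound by HPLC. AUC taken over 24 h.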

[5] = Cmax in Japanese white rabbit at 10 mg/kg, po; type: ADME, organism-based, Oryctolagus cuniculus; design: dose 10 mg/kg, route oral; conditions: in vivo
Method in brief: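 Oral 10 mg/kg in 5% arabic gum to male Japanese white rabbits (2.7-3.0 kg, n = 4). Ear-vein heparinized blood at 0.25, 0.5, 1, 2, 3, 5, 8, 24 h. Free-form concentration in plasma by HPLC.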

[6] = Cmax in Beagle dog at 10 mg/kg, po; type: ADME, organism-based, Canis lupus familiaris; design: dose 10 mg/kg, route oral; conditions: in vivo
Method in brief: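 Male beagles (9.0-11.6 kg, n = 4) dosed orally at 10 mg/kg as a 5% arabic gum suspension. Heparinized jugular-vein blood at 0.25, 0.5, 1, 2, 3, 5, 8, 12 h. Plasma free-form drug measured by HPLC.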

Rattus norvegicus [7] = experiment: Hypolipidemic effect in high-cholesterol diet fed Wistar rat assessed as LDL/VLDL cholesterol level at 3 mg/kg/day, po for 3 days; type: functional
Method in brief: (§2)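 Male Wistar rats, 8-9 weeks, on a diet of 1% cholesterol, 0.5% cholic acid and 10% coconut oil for 3 days; dosed orally once daily in 5% arabic gum, or vehicle (n = 5/group). Fasted 5 h after the last dose; abdominal-aorta blood under pentobarbital. Serum total and HDL cholesterol measured enzymatically.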

Rattus norvegicus [8] = experiment: Hypolipidemic effect in high-cholesterol diet fed Wistar rat assessed as HDL cholesterol level at 3 mg/kg/day, po for 3 days; type: functional; method in brief: as §2
Oryctolagus cuniculus [9] = experiment: Hypolipidemic effect in high-cholesterol diet fed Japanese white rabbit assessed as LDL/VLDL cholesterol level at 1 mg/kg/day, po for 7 days; type: functional
Method in brief: (§3)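 Male Japanese white rabbits (2.5-3.0 kg) fed 1% cholesterol diet for 7 days with once-daily oral dosing in 5% arabic gum, or vehicle (n = 5/group). Fasted overnight after the final dose; ear-artery blood. Serum total and HDL cholesterol by enzymatic kit.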

Oryctolagus cuniculus [10] = experiment: Hypolipidemic effect in high-cholesterol diet fed Japanese white rabbit assessed as HDL cholesterol level at 1 mg/kg/day, po for 7 days; type: functional; method in brief: as §3
Canis familiaris [11] = experiment: Hypolipidemic effect in Western diet fed Beagle dog assessed as LDL/VLDL cholesterol level at 3 mg/kg/day, po for 7 days; type: functional, Canis lupus familiaris
Method in brief: (§4)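 Male beagles (8.8-12.0 kg) fed a Western diet (meat, eggs, butter) for 7 days with once-daily oral dosing in 5% arabic gum, or vehicle (n = 3/group). […] blood 24 h after the last dose. Serum total and HDL cholesterol measured enzymatically.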

Canis familiaris [12] = experiment: Hypolipidemic effect in Western diet fed Beagle dog assessed as HDL:HDL cholesterol level at 3 mg/kg/day, po for 7 days; type: functional, Canis lupus familiaris; method in brief: as §4
Syrian golden hamster [13] = experiment: Hypolipidemic effect in regular diet fed Syrian hamster assessed as LDL/VLDL cholesterol level at 3 mg/kg/day, po for 3 weeks; type: functional, Mesocricetus auratus
Method in brief: (§5)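 Male Syrian hamsters, 9 weeks, regular diet for 3 weeks with once-daily oral dosing in 5% arabic gum, or vehicle (n = 5/group). Abdominal-aorta blood 24 h after the last dose, under pentobarbital. Serum total and HDL cholesterol by enzymatic kit.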

Syrian golden hamster [14] = experiment: Hypolipidemic effect in regular diet fed Syrian hamster assessed as HDL:HDL cholesterol level at 3 mg/kg/day, po for 3 weeks; type: functional, Mesocricetus auratus; method in brief: as §5
[15] = target: T1, Sterol O-acyltransferase 1 (Homo sapiens, UniProt P35610); experiment: Inhibition of ACAT-mediated esterified cholesterol accumulation in human THP1 cells exposed to acetyl-LDL during differentiation assessed as effect on foam cell formation; type: cell-based, THP-1
T1 sequence (P35610 whole entry): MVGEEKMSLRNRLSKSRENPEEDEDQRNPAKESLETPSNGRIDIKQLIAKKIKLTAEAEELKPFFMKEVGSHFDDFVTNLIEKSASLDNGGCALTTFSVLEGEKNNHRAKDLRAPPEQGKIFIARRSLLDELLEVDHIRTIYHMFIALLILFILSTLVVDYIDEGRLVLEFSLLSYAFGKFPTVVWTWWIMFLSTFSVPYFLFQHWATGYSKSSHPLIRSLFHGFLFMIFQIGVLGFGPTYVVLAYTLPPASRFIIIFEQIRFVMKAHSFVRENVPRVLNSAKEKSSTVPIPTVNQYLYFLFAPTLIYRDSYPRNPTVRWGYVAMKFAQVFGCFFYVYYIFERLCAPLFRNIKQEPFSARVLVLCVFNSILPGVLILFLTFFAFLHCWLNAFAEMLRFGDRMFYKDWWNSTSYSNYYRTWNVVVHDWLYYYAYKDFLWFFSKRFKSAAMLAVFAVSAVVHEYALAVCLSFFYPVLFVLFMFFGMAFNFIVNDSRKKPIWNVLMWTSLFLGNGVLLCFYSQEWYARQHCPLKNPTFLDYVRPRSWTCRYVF

[16] = target: T2, Acyl-CoA:cholesterol acyltransferase (Oryctolagus cuniculus, UniProt Q95214); experiment: Inhibition of normocholesterolemic rabbit liver ACAT
T2 sequence (Q95214 whole entry): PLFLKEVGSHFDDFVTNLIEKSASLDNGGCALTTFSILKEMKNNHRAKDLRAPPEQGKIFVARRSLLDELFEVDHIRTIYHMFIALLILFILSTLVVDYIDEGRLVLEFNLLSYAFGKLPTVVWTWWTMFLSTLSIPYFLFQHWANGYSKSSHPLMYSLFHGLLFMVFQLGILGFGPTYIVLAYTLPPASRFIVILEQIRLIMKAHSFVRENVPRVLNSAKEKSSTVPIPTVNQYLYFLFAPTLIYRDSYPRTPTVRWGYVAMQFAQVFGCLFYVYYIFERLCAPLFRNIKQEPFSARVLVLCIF
Method in brief: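 Liver from normocholesterolemic male Japanese White rabbits homogenized in sucrose/phosphate/EDTA/dithioerythritol buffer pH 7.4. Microsomes collected by 12000g then 105000g spins. Then 30 nmol [1-¹⁴C]oleoyl-CoA added, 20 min at 37 °C. Cholesteryl ester extracted and separated by TLC.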

Brain = experiment: Antiperoxidative activity in Sprague-Dawley rat brain assessed as inhibition of malonaldehyde level; type: functional, tissue-based
Method in brief: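 Cerebral cortex from male SD rats (6 weeks) homogenized in ice-cold 50 mM PBS pH 7.4, spun 1300g. Supernatant incubated 37 °C, 30 min with vehicle or compound. Stopped with 20% TCA; thiobarbituric acid reaction at 100 °C, 15 min; MDA read at 532 nm, less pre-assay MDA. Duplicate assay, n = 2.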

[17] = AUC in Sprague-Dawley rat at 10 mg/kg, po; type: ADME, organism-based; design: dose 10 mg/kg, route oral; conditions: plasma; method in brief: as §1
[18] = target: T1, Sterol O-acyltransferase 1; experiment: Inhibition of ACAT-mediated esterified cholesterol accumulation in human THP1 cells exposed to acetyl-LDL after differentiation assessed as effect on foam cell formation; type: cell-based, THP-1
Method in brief: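 THP-1 cells first differentiated 3 days in RPMI-1640/10% FBS with PMA 200 nM and 2-mercaptoethanol 50 µM. Then washed and cultured 2 days with 50 µM 2-mercaptoethanol, acetyl-LDL 400 µg/mL from KHC rabbit plasma, and compound. Lipids extracted with hexane/isopropanol; esterified cholesterol = total minus free cholesterol, enzymatic; protein by Lowry. Duplicate assay, n = 4.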

[19] = target: T2, Acyl-CoA:cholesterol acyltransferase; experiment: Inhibition of ACAT in microsomes from hyperlipidemic white rabbit macrophages assessed as esterified cholesterol accumulation
Method in brief: (§6)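 Microsomes (12000g then 105000g spins at 4 °C, sucrose/phosphate/EDTA/dithioerythritol buffer pH 7.4) from hypercholesterolemic rabbit tissues, in 154 mM phosphate pH 7.4 with BSA. Compound preincubated 5 min at 37 °C, then 30 nmol [1-14C]oleoyl-CoA added. Reaction at 37 °C: adrenal 10 min, intestine 7.5 min, liver 20 min, macrophage 30 min. Labelled cholesteryl ester extracted and resolved by TLC. IC50 from duplicate tubes.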

[20] = target: T2, Acyl-CoA:cholesterol acyltransferase; experiment: Inhibition of ACAT in hyperlipidemic white rabbit liver microsomes assessed as esterified cholesterol accumulation; design: species or system Microsome; method in brief: as §6
[21] = target: T2, Acyl-CoA:cholesterol acyltransferase; experiment: Inhibition of ACAT in hyperlipidemic white rabbit intestine microsomes assessed as esterified cholesterol accumulation; design: species or system Microsome; method in brief: as §6
[22] = target: T2, Acyl-CoA:cholesterol acyltransferase; experiment: Inhibition of ACAT in hyperlipidemic white rabbit adrenal microsomes assessed as esterified cholesterol accumulation; design: species or system Adrenal gland; method in brief: as §6
Cavia porcellus = experiment: Adrenotoxicity in guinea pig at 100 mg/kg/day administered for 4 days; type: toxicity, organism-based; conditions: in vivo, 96 h
[23] = Inhibition of lipid peroxidation in genetically hypercholesterolemic KHC rabbit serum assessed as malonaldehyde level after 4 hrs; type: functional, cell-free; conditions: Oryctolagus cuniculus
Method in brief: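 Heparinized ear-artery plasma from KHC rabbits (2.4-2.7 kg) incubated with CuSO₄ 2 mM at 37 °C for 4 h with vehicle or compound. Lipid peroxide measured as MDA by kit. IC50 from duplicate tubes; n = 2.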

Plasma = experiment: Inhibition of LDL oxidation in genetically hypercholesterolemic KHC rabbit plasma assessed as malonaldehyde level after 1 hr; type: functional, cell-free; conditions: Oryctolagus cuniculus
Method in brief: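 LDL fraction isolated from plasma of male KHC rabbits and oxidized with CuSO₄ 5 µM at 37 °C for 1 h with vehicle or compound. Oxidation read as MDA. IC50 from duplicate tubes per concentration; n = 4.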

Phosphatidylcholine-sterol acyltransferase (Rattus norvegicus), sequence (P18424 whole entry, looked up): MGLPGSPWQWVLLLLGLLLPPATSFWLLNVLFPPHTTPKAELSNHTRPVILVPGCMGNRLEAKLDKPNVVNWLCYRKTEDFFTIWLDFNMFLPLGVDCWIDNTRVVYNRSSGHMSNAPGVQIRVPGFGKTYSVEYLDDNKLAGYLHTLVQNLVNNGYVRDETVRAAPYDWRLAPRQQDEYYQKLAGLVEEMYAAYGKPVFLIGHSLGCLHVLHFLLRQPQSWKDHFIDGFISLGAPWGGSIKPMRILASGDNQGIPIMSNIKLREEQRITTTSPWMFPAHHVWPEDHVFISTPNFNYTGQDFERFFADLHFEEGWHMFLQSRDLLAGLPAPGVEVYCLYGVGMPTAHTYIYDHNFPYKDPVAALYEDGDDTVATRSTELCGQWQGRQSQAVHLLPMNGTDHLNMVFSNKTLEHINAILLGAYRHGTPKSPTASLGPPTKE

- logD [1]: 3.5
- solubility [2]: 355 µg/mL
Compound: CCCCCCCCN1CC(CCC(=O)O)c2c(C)cc(C)c(NC(=O)C(C)(C)C)c21.Cl (stereo unspecified)

- Activity [3]: inactive
Compound: CCCCCCCCN1CCc2c(C)c(CC(=O)O)c(C)c(NC(=O)C(C)(C)C)c21

- Cmax [4]: 2.2 µM
- Cmax [5]: 7.2 µM
- Cmax [6]: 26.8 µM
- IC50 [15]: 1.8 µM
- IC50 [16]: 1.2 µM
- IC50 (Brain): 1.3 µM
- AUC [17]: 1.5 µg·h/mL
- IC50 [18]: 0.3 µM
- IC50 [19]: 1.9 µM
- IC50 [20]: 0.69 µM
- IC50 [21]: 0.72 µM
- IC50 [22]: 15.9 µM
- IC50 [23]: 4.4 µM
- IC50 (Plasma): 0.98 µM
Compound: CCCCCCCCN1CCc2c(C)c(CC(=O)O)c(C)c(NC(=O)C(C)(C)C)c21 [PACTIMIBE]
- Activity (Rattus norvegicus [7]): 9.7 mg/dL
- Activity (Rattus norvegicus [8]): 29.4 mg/dL
- Activity (Oryctolagus cuniculus [9]): 119.5 mg/dL
- Activity (Oryctolagus cuniculus [10]): 15.4 mg/dL
- Activity (Canis familiaris [11]): 31.6 mg/dL
- Activity (Canis familiaris [12]): 141.3 mg/dL
- Activity (Syrian golden hamster [13]): 70.3 mg/dL
- Activity (Syrian golden hamster [14]): 58.3 mg/dL
- Activity (Cavia porcellus): Non-toxic

- logD [1]: 3
- solubility [2]: 401 µg/mL
Compound: CCCCCCCCN1CCc2c(C)cc(C)c(NC(=O)C(C)(C)CCC(=O)O)c21.Cl

- logD [1]: 6.2
- solubility [2]: 0.08 µg/mL
Compound: CCCCCCCCN1CCc2c(C)cc(C)c(NC(=O)C(C)(C)C)c21.Cl

- IC50 [23]: 21.6 µM
- IC50 (Plasma): 132 µM
Compound: CC(C)(Sc1cc(C(C)(C)C)c(O)c(C(C)(C)C)c1)Sc1cc(C(C)(C)C)c(O)c(C(C)(C)C)c1 [PROBUCOL]

- IC50 (Brain): 3.1 µM
- AUC [17]: 0.2 µg·h/mL
Compound: CCCCCCCCN1CCc2c(C)cc(C)c(NC(=O)C(C)(C)C)c21

- logD [1]: 2.9
- solubility [2]: 1450 µg/mL
Compound: CCCCCCCCN1CCc2c(C)c(CC(=O)O)c(C)c(NC(=O)C(C)(C)C)c21.CCCCCCCCN1CCc2c(C)c(CC(=O)O)c(C)c(NC(=O)C(C)(C)C)c21.O=S(=O)(O)O [PACTIMIBE SULFATE]
